In ChEMBL document CHEMBL4808214, “Structure-activity relationship studies in substituted sulfamoyl benzamidothiazoles that prolong NF-κB activation” (Bioorg Med Chem, 2021):

How the values were obtained:
[1] = target: Nuclear factor NF-kappa-B complex (Homo sapiens) (UniProt Q00653+P19838+Q04206); assay: Activation of NF-kappaB in human THP1-Blue NF-kappaB cells co-expressing NFkappaB-inducible SEAP assessed as increase in SEAP activity at 5 uM measured after 20 hrs by quanti-blue based colorimetric assay relative to control; assay type: cell-based; settings: filed as activator
Nuclear factor NF-kappa-B complex (Homo sapiens), sequence (P19838 whole entry, looked up): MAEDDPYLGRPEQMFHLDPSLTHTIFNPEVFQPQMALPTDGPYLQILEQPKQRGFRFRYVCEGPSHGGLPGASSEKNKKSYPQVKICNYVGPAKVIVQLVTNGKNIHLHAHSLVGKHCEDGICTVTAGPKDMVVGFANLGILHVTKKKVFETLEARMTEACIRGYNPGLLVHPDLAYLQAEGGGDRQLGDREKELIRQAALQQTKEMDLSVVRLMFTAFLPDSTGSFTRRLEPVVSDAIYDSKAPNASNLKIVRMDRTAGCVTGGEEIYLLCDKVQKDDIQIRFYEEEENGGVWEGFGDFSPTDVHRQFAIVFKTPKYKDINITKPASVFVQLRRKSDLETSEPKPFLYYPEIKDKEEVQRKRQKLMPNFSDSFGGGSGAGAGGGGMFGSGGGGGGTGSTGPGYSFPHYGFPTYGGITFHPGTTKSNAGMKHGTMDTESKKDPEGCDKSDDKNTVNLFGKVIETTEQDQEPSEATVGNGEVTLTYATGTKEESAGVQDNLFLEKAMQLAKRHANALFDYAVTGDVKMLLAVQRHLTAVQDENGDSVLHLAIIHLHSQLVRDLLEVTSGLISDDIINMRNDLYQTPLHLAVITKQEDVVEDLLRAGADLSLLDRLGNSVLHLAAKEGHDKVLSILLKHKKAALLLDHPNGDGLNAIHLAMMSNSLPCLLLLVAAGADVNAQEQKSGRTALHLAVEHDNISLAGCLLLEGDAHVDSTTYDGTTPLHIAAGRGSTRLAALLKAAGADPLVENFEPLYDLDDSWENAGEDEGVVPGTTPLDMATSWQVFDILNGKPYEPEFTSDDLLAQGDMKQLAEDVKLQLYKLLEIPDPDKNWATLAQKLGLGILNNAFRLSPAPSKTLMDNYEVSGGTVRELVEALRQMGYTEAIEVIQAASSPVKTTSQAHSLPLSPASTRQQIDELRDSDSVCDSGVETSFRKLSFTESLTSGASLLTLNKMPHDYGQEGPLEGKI
Nuclear factor NF-kappa-B complex (Homo sapiens), sequence (Q00653 whole entry, looked up): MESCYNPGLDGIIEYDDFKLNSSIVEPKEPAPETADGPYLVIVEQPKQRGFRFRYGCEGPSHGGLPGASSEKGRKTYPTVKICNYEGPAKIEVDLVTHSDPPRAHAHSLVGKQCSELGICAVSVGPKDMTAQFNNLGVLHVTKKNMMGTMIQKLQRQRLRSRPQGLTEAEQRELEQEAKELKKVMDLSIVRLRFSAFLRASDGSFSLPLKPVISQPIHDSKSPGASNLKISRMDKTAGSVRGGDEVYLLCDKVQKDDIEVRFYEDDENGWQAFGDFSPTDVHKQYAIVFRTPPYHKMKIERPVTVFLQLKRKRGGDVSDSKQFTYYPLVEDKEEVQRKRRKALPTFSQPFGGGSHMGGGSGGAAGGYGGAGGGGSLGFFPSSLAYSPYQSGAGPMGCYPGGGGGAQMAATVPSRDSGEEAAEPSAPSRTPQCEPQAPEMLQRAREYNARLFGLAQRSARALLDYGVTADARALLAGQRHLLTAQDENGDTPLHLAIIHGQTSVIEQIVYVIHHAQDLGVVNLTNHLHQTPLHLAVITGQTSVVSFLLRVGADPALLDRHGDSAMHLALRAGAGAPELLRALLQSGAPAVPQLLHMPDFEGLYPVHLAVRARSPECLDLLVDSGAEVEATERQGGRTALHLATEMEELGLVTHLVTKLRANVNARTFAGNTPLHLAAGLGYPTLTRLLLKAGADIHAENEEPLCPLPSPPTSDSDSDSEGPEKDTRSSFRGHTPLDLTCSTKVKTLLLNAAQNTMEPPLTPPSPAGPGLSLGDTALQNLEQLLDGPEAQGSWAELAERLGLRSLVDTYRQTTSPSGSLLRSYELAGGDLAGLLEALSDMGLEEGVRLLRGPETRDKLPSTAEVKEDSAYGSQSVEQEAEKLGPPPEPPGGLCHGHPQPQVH
Nuclear factor NF-kappa-B complex (Homo sapiens), sequence (Q04206 whole entry, looked up): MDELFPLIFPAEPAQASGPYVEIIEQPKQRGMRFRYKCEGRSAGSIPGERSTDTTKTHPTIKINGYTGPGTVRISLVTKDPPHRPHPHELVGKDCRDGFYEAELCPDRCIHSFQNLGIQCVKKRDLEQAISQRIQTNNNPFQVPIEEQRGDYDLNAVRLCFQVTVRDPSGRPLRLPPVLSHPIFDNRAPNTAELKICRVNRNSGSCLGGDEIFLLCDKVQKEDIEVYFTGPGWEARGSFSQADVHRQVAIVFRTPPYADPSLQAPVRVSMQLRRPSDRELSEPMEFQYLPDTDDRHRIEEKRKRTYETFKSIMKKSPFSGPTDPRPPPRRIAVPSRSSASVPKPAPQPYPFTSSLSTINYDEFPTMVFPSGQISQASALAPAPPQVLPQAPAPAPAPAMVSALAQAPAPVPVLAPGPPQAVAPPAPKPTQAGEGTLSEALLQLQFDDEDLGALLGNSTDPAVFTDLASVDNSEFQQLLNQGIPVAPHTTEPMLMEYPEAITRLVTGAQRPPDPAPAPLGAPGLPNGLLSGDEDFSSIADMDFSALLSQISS
Procedure, shortened: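 THP1-Blue NF-κB reporter cells plated at 10^5/well in RPMI with 10% FBS, penicillin/streptomycin and Normocin. Compound added at 5 μM final (0.5% DMSO), then incubated 20 h. Secreted SEAP in the supernatant was read colorimetrically with QuantiBlue at 630 nm. Two-point normalization set vehicle (0.5% DMSO) as 100% and a reference activator as 200%.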

THP-1 = assay: Cytotoxicity against human THP-1 cells assessed as cell viability at 5 uM measured after 18 hrs by MTT assay relative to control; assay type: cell-based; settings: thp-1, 18 h
Procedure, shortened: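 THP-1 cells were plated at 10^5/well in RPMI with 10% FBS and penicillin/streptomycin, then given compound at 5 μM final (0.5% DMSO) for 18 h. MTT at 0.5 mg/mL was added for 4–6 h, followed by SDS/HCl lysis buffer overnight. Absorbance was read at 570 nm against a 650 nm reference. Viability was normalized to DMSO as 100%.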

Row | Compound | Activity [1] | Activity (THP-1)
1 | Cc1ccc(-c2csc(NC(=O)c3ccc(S(=O)(=O)N4CCCCC4)cc3)n2)cc1C | 98% | 
2 | Cc1ccc(Br)cc1-c1csc(NC(=O)c2ccc(S(=O)(=O)N3CCCCC3)cc2)n1 | 207% | 91%
3 | Cc1cccc(-c2csc(NC(=O)c3ccc(S(=O)(=O)N4CCCCC4)cc3)n2)c1 |  | 98%
4 | Cc1ccc(C)c(-c2nc(NC(=O)c3ccc(S(=O)(=O)N4CCCCC4)cc3)sc2-c2ccco2)c1 |  | 106%
5 | Cc1ccc2c(c1)-c1nc(NC(=O)c3ccc(S(=O)(=O)N4CCCCC4)cc3)sc1C2 | 109% | 89%
6 | Cc1ccc(C)c(-c2nc(NC(=O)c3ccc(S(=O)(=O)N4CCCCC4)cc3)sc2-c2ccccc2)c1 | 99% | 
7 | Cc1ccc(C)c(Cc2csc(NC(=O)c3ccc(S(=O)(=O)N4CCCCC4)cc3)n2)c1 | 101% | 100%
8 | Cc1cccc(C)c1-c1csc(NC(=O)c2ccc(S(=O)(=O)N3CCCCC3)cc2)n1 | 185% | 100%
9 | Cc1ccc(C)c(-c2csc(NC(=O)c3ccc(S(=O)(=O)N4CCN(C(=O)OC(C)(C)C)CC4)cc3)n2)c1 | 101% | 132%
10 | O=C(Nc1nc(-c2cccc3ccccc23)cs1)c1ccc(S(=O)(=O)N2CCCCC2)cc1 | 198% | 93%
11 | Cc1ccccc1-c1csc(NC(=O)c2ccc(S(=O)(=O)N3CCCCC3)cc2)n1 |  | 98%
12 | CCCN(CCC)S(=O)(=O)c1ccc(C(=O)Nc2nc(-c3cc(C)ccc3C)cs2)cc1 | 167% | 96%
13 | Cc1ccc(C)c(-c2csc(NC(=O)c3ccc(S(=O)(=O)N4CCCCC4)c(Cl)c3)n2)c1 | 223% | 88%
14 | CCCC#Cc1sc(NC(=O)c2ccc(S(=O)(=O)N3CCCCC3)cc2)nc1-c1cc(C)ccc1Br | 202% | 95%
15 | Cc1ccc(C)c(-c2csc(NC(=O)c3ccc(S(=O)(=O)N4CCCCC4)cn3)n2)c1 | 99% | 94%
16 | Cc1ccc(C)c(-c2csc(NS(=O)(=O)c3ccc(C(=O)N4CCCCC4)cc3)n2)c1 | 103% | 69%
17 | CCC#Cc1sc(NC(=O)c2ccc(S(=O)(=O)N3CCCCC3)cc2)nc1-c1cc(C)ccc1C | 264% | 103%
18 | Cc1ccc(C)c(-c2csc(NC(=O)c3ccc(S(=O)(=O)N4CCNCC4)cc3)n2)c1 | 101% | 121%
19 | Cc1ccc(C)c(-c2nc(NC(=O)c3ccc(S(=O)(=O)N4CCCCC4)cc3)sc2N2CCCCC2)c1 | 99% | 89%
20 | C#Cc1ccc(C)c(-c2csc(NC(=O)c3ccc(S(=O)(=O)N4CCCCC4)cc3)n2)c1 | 101% | 92%
21 | CC(C)(C)Cc1csc(NC(=O)c2ccc(S(=O)(=O)N3CCCCC3)cc2)n1 | 101% | 116%
22 | CCCC1CCN(S(=O)(=O)c2ccc(C(=O)Nc3nc(-c4cc(C)ccc4Br)cs3)cc2)CC1 | 191% | 97%
23 | Cc1ccc(C)c(-c2csc(NC(=O)c3ccc(S(=O)(=O)N4CCCCC4)c(Br)c3)n2)c1 | 209% | 90%
24 | Cc1cccc(-c2csc(NC(=O)c3ccc(S(=O)(=O)N4CCCCC4)cc3)n2)c1C | 179% | 103%

Row | Compound | Activity [1] | Activity (THP-1)
25 | CCCN1CCN(S(=O)(=O)c2ccc(C(=O)Nc3nc(-c4cc(C)ccc4C)cs3)cc2)CC1 |  | 80%
26 | Cc1ccc2c(c1)-c1nc(NC(=O)c3ccc(S(=O)(=O)N4CCCCC4)cc3)sc1CC2 | 114% | 95%
27 | Cc1ccc(C)c(-c2ccc(NC(=O)c3ccc(S(=O)(=O)N4CCCCC4)cc3)cn2)c1 |  | 93%
28 | Cc1ccc(C)c(-c2csc(NC(=O)c3ccc(S(=O)(=O)N4CCCCC4)cc3Br)n2)c1 | 120% | 96%
29 | Cc1ccc(C)c(-c2csc(NC(=O)c3ccc(S(=O)(=O)N4CCCCC4)cc3Cl)n2)c1 | 127% | 87%
30 | CCCc1csc(NC(=O)c2ccc(S(=O)(=O)N3CCCCC3)cc2)n1 |  | 115%
31 | Cc1ccc(C)c(-c2nnc(NC(=O)c3ccc(S(=O)(=O)N4CCCCC4)cc3)s2)c1 |  | 90%
32 | Cc1ccc(C)c(-c2ccc(NC(=O)c3ccc(S(=O)(=O)N4CCCCC4)cc3)nc2)c1 |  | 93%
33 | CCc1csc(NC(=O)c2ccc(S(=O)(=O)N3CCCCC3)cc2)n1 |  | 120%
34 | CCN(c1ccccc1)S(=O)(=O)c1ccc(C(=O)Nc2nc(-c3cc(C)ccc3C)cs2)cc1 | 105% | 81%
35 | Cc1ccc(C)c(-c2csc(NC(=O)c3ccc(S(=O)(=O)N4CCCCC4)c(N)c3)n2)c1 | 125% | 92%
36 | CCSc1sc(NC(=O)c2ccc(S(=O)(=O)N3CCCCC3)cc2)nc1-c1cc(C)ccc1C | 103% | 
37 | Cc1ccc(C)c(-c2csc(C(=O)Nc3ccc(S(=O)(=O)N4CCCCC4)cc3)n2)c1 | 99% | 91%
38 | Cc1ccc(C)c(-c2csc(NC(=O)c3ccc(S(=O)(=O)N4CCCCC4)c([N+](=O)[O-])c3)n2)c1 | 115% | 93%
39 | C#Cc1sc(NC(=O)c2ccc(S(=O)(=O)N3CCCCC3)cc2)nc1-c1cc(C)ccc1C | 118% | 111%
40 | Cc1ccc(C)c(-c2nc(NC(=O)c3ccc(S(=O)(=O)N4CCCCC4)cc3)sc2C)c1 | 159% | 97%
41 | Cc1ccc(C)c(-c2csc(NCc3ccc(S(=O)(=O)N4CCCCC4)cc3)n2)c1 | 99% | 85%
42 | CC(=O)N1CCN(S(=O)(=O)c2ccc(C(=O)Nc3nc(-c4cc(C)ccc4C)cs3)cc2)CC1 | 101% | 114%
43 | CCCC#Cc1sc(NC(=O)c2ccc(S(=O)(=O)N3CCC(CCC)CC3)cc2)nc1-c1cc(C)ccc1C | 112% | 102%
44 | CCCN(CC)S(=O)(=O)c1ccc(C(=O)Nc2nc(-c3cc(C)ccc3C)cs2)cc1 | 183% | 104%
45 | Cc1ccc(C)c(-c2csc(NC(=O)c3ccc(S(=O)(=O)C4CCCCC4)cc3)n2)c1 |  | 82%
46 | Cc1ccc(C)c(-c2cccc(NC(=O)c3ccc(S(=O)(=O)N4CCCCC4)cc3)n2)c1 |  | 94%
47 | Cc1ccc(C)c(-c2csc(NC(=O)c3ccc(S(=O)(=O)N4CCCCC4)nc3)n2)c1 |  | 89%
48 | Cc1ccc(C)c(-c2nc(NC(=O)c3ccc(S(=O)(=O)N4CCCCC4)cc3)sc2Br)c1 | 133% | 84%

Row | Compound | Activity [1] | Activity (THP-1)
49 | Cc1ccc(C)c(-c2csc(NC(=O)c3cccc(C(=O)N4CCCCC4)c3)n2)c1 |  | 88%
50 | COc1cc(S(=O)(=O)N2CCCCC2)ccc1C(=O)Nc1nc(-c2cc(C)ccc2C)cs1 | 99% | 
51 | CCCC#Cc1sc(NC(=O)c2ccc(S(=O)(=O)N3CCC(CCC)CC3)cc2)nc1-c1cc(C)ccc1Br | 111% | 97%
52 | Cc1ccc(C)c(-c2cnc(NC(=O)c3ccc(S(=O)(=O)N4CCCCC4)cc3)s2)c1 | 99% | 101%
53 | CCCCc1sc(NC(=O)c2ccc(S(=O)(=O)N3CCCCC3)cc2)nc1-c1cc(C)ccc1C | 109% | 129%
54 | CCN(CC)c1sc(NC(=O)c2ccc(S(=O)(=O)N3CCCCC3)cc2)nc1-c1cc(C)ccc1C | 99% | 94%
55 | CCc1ccc(C)c(-c2csc(NC(=O)c3ccc(S(=O)(=O)N4CCCCC4)cc3)n2)c1 | 203% | 102%
56 | Cc1ccc(C)c(-c2csc(N(C)C(=O)c3ccc(S(=O)(=O)N4CCCCC4)cc3)n2)c1 | 101% | 97%
57 | Cc1ccc(C)c(-c2csc(NC(=O)c3ccc(SC4CCCCC4)cc3)n2)c1 |  | 85%
58 | CC(C)(C)c1csc(NC(=O)c2ccc(S(=O)(=O)N3CCCCC3)cc2)n1 | 99% | 113%
59 | CCOc1sc(NC(=O)c2ccc(S(=O)(=O)N3CCCCC3)cc2)nc1-c1cc(C)ccc1C | 102% | 104%
60 | Cc1csc(NC(=O)c2ccc(S(=O)(=O)N3CCCCC3)cc2)n1 |  | 108%
61 | C#CCN(C(=O)c1ccc(S(=O)(=O)N2CCCCC2)cc1)c1nc(-c2cc(C)ccc2C)cs1 |  | 102%
62 | Cc1cc(C)cc(-c2csc(NC(=O)c3ccc(S(=O)(=O)N4CCCCC4)cc3)n2)c1 | 97% | 91%
63 | Cc1ccc(C)c(-c2csc(NC(=O)c3ccc(S(=O)(=O)N4CCCCC4)s3)n2)c1 | 103% | 97%
64 | CCCCCc1sc(NC(=O)c2ccc(S(=O)(=O)N3CCCCC3)cc2)nc1-c1cc(C)ccc1C | 117% | 108%
65 | Cc1ccc(C)c(-c2c[nH]c(NC(=O)c3ccc(S(=O)(=O)N4CCCCC4)cc3)n2)c1 | 99% | 51%
66 | CCOC1CCN(S(=O)(=O)c2ccc(C(=O)Nc3nc(-c4cc(C)ccc4C)cs3)cc2)CC1 | 201% | 117%
67 | CCCCN(CCCC)S(=O)(=O)c1ccc(C(=O)Nc2nc(-c3cc(C)ccc3C)cs2)cc1 | 102% | 
68 | CCc1sc(NC(=O)c2ccc(S(=O)(=O)N3CCCCC3)cc2)nc1-c1cc(C)ccc1C | 179% | 104%
69 | Cc1ccc(-c2csc(NC(=O)c3ccc(S(=O)(=O)N4CCCCC4)cc3)n2)c(C)c1 | 98% | 102%
70 | Cc1ccc(C)c(-c2csc(NC(=O)c3ccc(S(=O)(=O)NC4CCCCC4)cc3)n2)c1 |  | 91%
71 | COc1cc(C(=O)Nc2nc(-c3cc(C)ccc3C)cs2)ccc1S(=O)(=O)N1CCCCC1 | 99% | 
